Measurements reported in ChEMBL document CHEMBL1155292, “Synthesis, analgesic and anti-inflammatory activities evaluation of some bi-, tri- and tetracyclic condensed pyrimidines” (Eur J Med Chem, 2009).

Columns and labels:
Rattus norvegicus [1] = assay: Antiinflammatory activity in albino rat assessed as inhibition of carrageenan-induced paw edema at 0.029 mmol/kg, po after 3 hrs relative to control; type: functional
Procedure, shortened: (§1)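 Adult albino rats of either sex, 120–150 g, six per group. Compounds at 0.029 mmol/kg suspended in saline with a few drops of Tween 80 and given by oral stomach tube. After 1 h, 0.1 ml of freshly prepared 1% carrageenan in saline injected subplantar into the right hind paw. Paw thickness measured at 1–4 h; % edema inhibition versus control; mean ± SEM; ANOVA.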

Rattus norvegicus [2] = assay: Gastrointestinal toxicity in albino rat assessed as ulcerogenic index at 0.029 mmol/kg, po after 5 hrs; type: organism-based; conditions: in vivo
Procedure, shortened: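 Adult albino rats of either sex (120–150 g), 6 per group, got the test compounds orally by stomach tube as a suspension in saline with a few drops of tween 80. They were the same rats used in the carrageenan paw-edema test. Stomachs were then opened along the great curvature and examined for lesions or bleeding. Ulceration was recorded as the number of rats with ulcers out of 6.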

Rattus norvegicus [3] = assay: Antiinflammatory activity in albino rat assessed as inhibition of carrageenan-induced paw edema at 0.029 mmol/kg, po after 4 hrs relative to control; type: functional; procedure, shortened: as §1
Rattus norvegicus [4] = assay: Antiinflammatory activity in albino rat assessed as inhibition of carrageenan-induced paw edema at 0.029 mmol/kg, po after 4 hrs relative to indomethacin; type: functional
Procedure, shortened: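 Rat carrageenan paw edema: oral 0.029 mmol/kg in saline/Tween 80, 1 h before subplantar 0.1 ml 1% carrageenan into the right hind paw; six rats per group. Potency is % inhibition of the test compound divided by % inhibition of indomethacin at 4 h.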

Rattus norvegicus [5] = assay: Antiinflammatory activity in albino rat assessed as inhibition of carrageenan-induced paw edema at 0.029 mmol/kg, po after 1 hr relative to control; type: functional; procedure, shortened: as §1
Mus musculus [6] = assay: Analgesic activity in albino mouse assessed as decrease in acetic acid-induced writhing at 8.94 mg/kg, po administered 1 hr prior to acetic acid challenge relative to control; type: functional
Procedure, shortened: (§2)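 Albino mice of either sex, 18–22 g, six per group. Test agents suspended in saline with a few drops of Tween 80 and given by oral stomach tube; controls handled identically without drug. After 1 h, 0.3 ml of 1% acetic acid ip. Writhing contractions counted for 30 min, starting 5 min after injection. % protection versus control mean; mean ± SEM; one-way ANOVA with post hoc test.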

Rattus norvegicus [7] = assay: Antiinflammatory activity in albino rat assessed as inhibition of carrageenan-induced paw edema at 0.029 mmol/kg, po after 2 hrs relative to control; type: functional; procedure, shortened: as §1
Mus musculus [8] = assay: Analgesic activity in albino mouse assessed as decrease in acetic acid-induced writhing at 8.59 mg/kg, po administered 1 hr prior to acetic acid challenge relative to control; type: functional; procedure, shortened: as §2
Mus musculus [9] = assay: Analgesic activity in albino mouse assessed as decrease in acetic acid-induced writhing at 2 mg/kg, po administered 1 hr prior to acetic acid challenge; type: functional; procedure, shortened: as §2
Mus musculus [10] = assay: Analgesic activity in albino mouse assessed as decrease in acetic acid-induced writhing at 4 mg/kg, po administered 1 hr prior to acetic acid challenge; type: functional; procedure, shortened: as §2
Mus musculus [11] = assay: Analgesic activity in albino mouse assessed as decrease in acetic acid-induced writhing at 8 mg/kg, po administered 1 hr prior to acetic acid challenge; type: functional; procedure, shortened: as §2
Mus musculus [12] = assay: Analgesic activity in po dosed albino mouse assessed as decrease in acetic acid-induced writhing administered 1 hr prior to acetic acid challenge; type: functional, organism-based; procedure, shortened: as §2
Mus musculus [13] = assay: Analgesic activity in albino mouse assessed as decrease in acetic acid-induced writhing at 0.8 mg/kg, po administered 1 hr prior to acetic acid challenge; type: functional; procedure, shortened: as §2
Mus musculus [14] = assay: Analgesic activity in albino mouse assessed as decrease in acetic acid-induced writhing at 1 mg/kg, po administered 1 hr prior to acetic acid challenge; type: functional; procedure, shortened: as §2
Mus musculus [15] = assay: Analgesic activity in albino mouse assessed as decrease in acetic acid-induced writhing at 8.68 mg/kg, po administered 1 hr prior to acetic acid challenge relative to control; type: functional; procedure, shortened: as §2
Mus musculus [16] = assay: Analgesic activity in albino mouse assessed as decrease in acetic acid-induced writhing at 0.4 mg/kg, po administered 1 hr prior to acetic acid challenge; type: functional; procedure, shortened: as §2
Mus musculus [17] = assay: Analgesic activity in albino mouse assessed as decrease in acetic acid-induced writhing at 11.75 mg/kg, po administered 1 hr prior to acetic acid challenge relative to control; type: functional; procedure, shortened: as §2
Mus musculus [18] = assay: Analgesic activity in albino mouse assessed as decrease in acetic acid-induced writhing at 11.49 mg/kg, po administered 1 hr prior to acetic acid challenge relative to control; type: functional; procedure, shortened: as §2
Mus musculus [19] = assay: Analgesic activity in albino mouse assessed as decrease in acetic acid-induced writhing at 9 mg/kg, po administered 1 hr prior to acetic acid challenge relative to control; type: functional; procedure, shortened: as §2
Mus musculus [20] = assay: Analgesic activity in albino mouse assessed as decrease in acetic acid-induced writhing at 10.24 mg/kg, po administered 1 hr prior to acetic acid challenge relative to control; type: functional; procedure, shortened: as §2
Mus musculus [21] = assay: Analgesic activity in albino mouse assessed as decrease in acetic acid-induced writhing at 8.12 mg/kg, po administered 1 hr prior to acetic acid challenge relative to control; type: functional; procedure, shortened: as §2
Rattus norvegicus [22] = assay: Antiinflammatory activity in po dosed albino rat assessed as inhibition of carrageenan-induced paw edema; type: functional, organism-based
Procedure, shortened: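 Adult albino rats of either sex, 120–150 g, groups of 6. Compound suspended in saline with a few drops of tween 80, given by oral stomach tube 1 h before subplantar injection of freshly prepared 1% carrageenan (0.1 ml) in saline into right hind paw. Paw thickness read at 1–4 h; % edema inhibition versus carrageenan control; mean ± SEM, one-way ANOVA with post hoc test.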

Rattus norvegicus [23] = assay: Antiinflammatory activity in albino rat assessed as inhibition of carrageenan-induced paw edema at 15 mg/kg, po; type: functional
Procedure, shortened: (§3)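 Rat carrageenan paw edema with oral dosing at 10, 15, 20 and 25 mg/kg, suspended in saline with Tween 80, 1 h before subplantar 0.1 ml 1% carrageenan into the right hind paw. % edema inhibition versus control at each dose; IC50 (mg/kg) derived from these four doses.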

Rattus norvegicus [24] = assay: Antiinflammatory activity in albino rat assessed as inhibition of carrageenan-induced paw edema at 25 mg/kg, po; type: functional; procedure, shortened: as §3
Rattus norvegicus [25] = assay: Antiinflammatory activity in albino rat assessed as inhibition of carrageenan-induced paw edema at 10 mg/kg, po; type: functional; procedure, shortened: as §3
Rattus norvegicus [26] = assay: Antiinflammatory activity in albino rat assessed as inhibition of carrageenan-induced paw edema at 20 mg/kg, po; type: functional; procedure, shortened: as §3
Mus musculus [27] = assay: Analgesic activity in albino mouse assessed as decrease in acetic acid-induced writhing at 7.69 mg/kg, po administered 1 hr prior to acetic acid challenge relative to control; type: functional; procedure, shortened: as §2
Mus musculus [28] = assay: Analgesic activity in albino mouse assessed as decrease in acetic acid-induced writhing at 8.36 mg/kg, po administered 1 hr prior to acetic acid challenge relative to control; type: functional; procedure, shortened: as §2
Mus musculus [29] = assay: Analgesic activity in albino mouse assessed as decrease in acetic acid-induced writhing at 8.47 mg/kg, po administered 1 hr prior to acetic acid challenge relative to control; type: functional; procedure, shortened: as §2
Mus musculus [30] = assay: Analgesic activity in albino mouse assessed as decrease in acetic acid-induced writhing at 8.33 mg/kg, po administered 1 hr prior to acetic acid challenge relative to control; type: functional; procedure, shortened: as §2

SMILES	inhibition in vivo at 29 µmol/kg (Rattus norvegicus [1]) [%]	UI (Rattus norvegicus [2])	inhibition in vivo at 29 µmol/kg (Rattus norvegicus [3]) [%]	relative potency at 29 µmol/kg (Rattus norvegicus [4])	inhibition in vivo at 29 µmol/kg (Rattus norvegicus [5]) [%]	inhibition in vivo at 29 µmol/kg (Rattus norvegicus [7]) [%]	other results
CCCC/N=c1/c(C#N)c2n(c(=O)n1-c1ccccc1)CCC2	19.4	Non-toxic	22.4	0.81	11.2	24	inhibition in vivo at 8.94 mg/kg (Mus musculus [6]): 88.7%
N#Cc1c2n(c(=O)n(-c3ccccc3)/c1=N\CCO)CCC2	25.9	Non-toxic	27.3	1	5.6	22.3	inhibition in vivo at 8.59 mg/kg (Mus musculus [8]): 87.8%
N#CC1=C(NCCN)N(c2ccccc2)C(=O)N2CCCC12 (centres undefined)	25.9		16.9	0.61	15.7	27.3	inhibition in vivo at 2 mg/kg (Mus musculus [9]): 94.4%; inhibition in vivo at 4 mg/kg (Mus musculus [10]): 96%; inhibition in vivo at 8 mg/kg (Mus musculus [11]): 96.4%; IC50 (Mus musculus [12]): 0.402 mg/kg; inhibition in vivo at 0.8 mg/kg (Mus musculus [13]): 81.3%; inhibition in vivo at 1 mg/kg (Mus musculus [14]): 90.6%; inhibition in vivo at 8.68 mg/kg (Mus musculus [15]): 96.3%; inhibition in vivo at 0.4 mg/kg (Mus musculus [16]): 49.4%
O=C1NC(c2ccc([N+](=O)[O-])cc2)NC2=C1C1CCCN1C(=O)N2c1ccccc1 (centres undefined)	14.4		19.2	0.7	1.1	14.1	inhibition in vivo at 11.75 mg/kg (Mus musculus [17]): 94.6%
N#Cc1c2n(c(=O)n(-c3ccccc3)/c1=N/c1cccc(C(F)(F)F)c1)CCC2	8.63		9.31	0.34	8.97	7.44	inhibition in vivo at 11.49 mg/kg (Mus musculus [18]): 63.8%
CCO/C=N/C1=C(C#N)C2CCCN2C(=O)N1c1ccccc1 (centres undefined)	5.78	Non-toxic	4.96	0.18	22.4	9.12	inhibition in vivo at 9 mg/kg (Mus musculus [19]): 69.8%
N#Cc1ccc(/N=c2\c(C#N)c3n(c(=O)n2-c2ccccc2)CCC3)cc1	28.1	Non-toxic	23.6	0.86	16.9	28.1	inhibition in vivo at 10.24 mg/kg (Mus musculus [20]): 82.9%
O=C1NC(c2ccccc2[N+](=O)[O-])NC2=C1C1CCCN1C(=O)N2c1ccccc1 (centres undefined)	8.65		3.73	0.13	12.3	14.1	inhibition in vivo at 11.75 mg/kg (Mus musculus [17]): 86.8%
CC/N=c1/c(C#N)c2n(c(=O)n1-c1ccccc1)CCC2	24.5	Non-toxic	30.4	1.11	7.82	23.1	inhibition in vivo at 8.12 mg/kg (Mus musculus [21]): 74.4%
C/N=c1/c(C#N)c2n(c(=O)n1-c1ccccc1)CCC2	30.2	Non-toxic	34.8	1.27	19.1	26.5	IC50 (Rattus norvegicus [22]): 17.77 mg/kg; inhibition in vivo at 15 mg/kg (Rattus norvegicus [23]): 43%; inhibition in vivo at 25 mg/kg (Rattus norvegicus [24]): 62.7%; inhibition in vivo at 10 mg/kg (Rattus norvegicus [25]): 36%; inhibition in vivo at 20 mg/kg (Rattus norvegicus [26]): 50.8%; inhibition in vivo at 7.69 mg/kg (Mus musculus [27]): 74%
CCO/C=N/C1=C(C#N)C2CCCN2C(=S)N1CC (centres undefined)	20.9	Non-toxic	20.5	0.75	12.3	19	inhibition in vivo at 8.12 mg/kg (Mus musculus [21]): 88.1%
N/N=C(/N)C1=C(N)N(c2ccccc2)C(=O)N2CCCC12 (centres undefined)	25.9		23	0.84	8.97	27.3	inhibition in vivo at 8.36 mg/kg (Mus musculus [28]): 79%
C=CC/N=c1/c(C#N)c2n(c(=O)n1-c1ccccc1)CCC2	23.1	Non-toxic	14.3	0.52	2.23	19	inhibition in vivo at 8.47 mg/kg (Mus musculus [29]): 81.1%
NC1=C(/C(N)=N\O)C2CCCN2C(=O)N1c1ccccc1 (centres undefined)	21.6		27.3	1	4.45	14.9	inhibition in vivo at 8.33 mg/kg (Mus musculus [30]): 85.9%
